Screens as filed in PubChem BioAssay.
bCat nuc transl = modulators of beta-catenin nuclear translocation, primary screen, imaging, HeLa cells, immunofluorescence, high-content | nuclear translocation activity, % at 5 µM | actives 0.3% (n = 190,000) | AID 1665, 2009;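 active = nuclear translocation activity above 50% at 5 µM, with a well cell count of 50 or more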;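 note: per-cell ratio of nuclear to cytoplasmic median beta-catenin stain intensity; plate controls were DMSO negative control for no effect and GSK-3 inhibitor IX positive control for full effect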
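Assay system: human HeLa cells, native beta-catenin; doses: 5 µM primary, 0.02–20 µM confirmation; incubation: compound treatment 24 h, 37°C, 5% CO2; technique: fluorescence imaging of beta-catenin antibody stain plus DAPI; measure: % activation, nuclear-to-cytoplasmic median beta-catenin signal ratio per cell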
Ba/F3 V617F tox = reduced viability of JAK2V617F-dependent Ba/F3 cells, primary screen, JAK2V617F inhibitor project, cell-based, Ba/F3 EpoR-JAK2V617F, luminescence; ATP luminescence; actives 1.1% (n = 220,000); inhibition, % at 5.6 µM; AID 1446, 2008;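 active = inhibition above the campaign mean plus 3 SD over all tested compounds, cut at about 24% in these data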;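 note: cytokine-independent growth of Ba/F3 cells driven by EpoR plus mutant JAK2; 0% = DMSO-treated cells and 100% = JAK inhibitor I control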
BaF3 tox = parental Ba/F3 cell viability inhibition, counter-screen for JAK2V617F inhibitor project, murine pro-B, CellTiter-Glo luminescence; CellTiter-Glo ATP luminescence; inhibition, % at 5.6 µM; actives 1.1% (n = 220,000);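 active = inhibition above a per-campaign cutoff, the mean inhibition of all tested compounds plus 3 SD, cut at about 27% in these data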;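 note: 0% = DMSO wells and 100% = JAK Inhibitor I control wells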
L major viab = Leishmania major promastigote growth inhibition, primary screen; Leishmania major promastigotes, resazurin fluorescence viability; actives 9% (n = 200,000); inhibition, % at 10 µM; AID 1063, 2008; in the data active = inhibition above about 50%;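 note: promastigotes grown with compound for 44 hours at 28 °C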
APP transl inh = inhibitors of APP translation via 5'UTR reporter, primary screen, APP 5'UTR luciferase, SH-SY5Y cells. inhibition, % at 2 µM. SH-SY5Y APP 5'UTR-luciferase reporter, luminescence. actives 0.82% (n = 190,000);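 active = inhibition above a set limit, derived from the sample mean plus 3 SD, cut at about 45% in these data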
MT stabilizer = microtubule stabilizers in HeLa cells, primary screen, imaging, high-content imaging. HeLa tubulin immunostaining HCS, 24 h; share of cells brighter than vehicle mean+2SD. actives 0.83% (n = 200,000). % tubulin-high responders, % at 10 µM;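 active = plate Z-score above 3 for both tubulin-high and condensed-nucleus cell shares, with cell loss under 80%, at 10 µM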;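 note: anti alpha tubulin signal scored within the nucleus-defined area of each cell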
* marks the source's active call; other numbers are inactive results. Sampled rows, rich in hits. Any-hit rate of the full collection: about 9.6%.

Results for COCCCN1CCN(C2Cc3ccccc3Sc3ccc(Cl)cc32)CC1 (stereo not drawn) ?
bCat nuc transl: -1; Ba/F3 V617F tox: 2; BaF3 tox: 8; L major viab: 78*; APP transl inh: 3; MT stabilizer: 1

What do the screens show for `O=C(CCN1CCCCC1)Nc1cccc(Cl)c1`?
bCat nuc transl: 1; Ba/F3 V617F tox: -2; BaF3 tox: 0; L major viab: 5; APP transl inh: -17; MT stabilizer: 1

Results for Cc1cc(F)c(F)c(C(=O)N2CCC(C)CC2)c1Cl ?
bCat nuc transl: -2; Ba/F3 V617F tox: -2; BaF3 tox: 5; L major viab: 5; APP transl inh: 1; MT stabilizer: 3

How did Cc1ccc(CNc2ccc3c(c2)OCO3)c(C)c1 do in these assays?
bCat nuc transl: 2; Ba/F3 V617F tox: -4; BaF3 tox: 2; L major viab: 99*; APP transl inh: -25; MT stabilizer: 4

What do the screens show for `C=CCN1C(=O)CSc2ccc(C(=O)NCc3ccco3)cc21`?
bCat nuc transl: -2; Ba/F3 V617F tox: 2; BaF3 tox: 4; L major viab: 0; APP transl inh: -1; MT stabilizer: 3

Results for Cc1cccc(NC(=O)CCN2CC(C)OC(C)C2)c1 (stereo not drawn) ?
bCat nuc transl: 0; Ba/F3 V617F tox: -4; BaF3 tox: 4; L major viab: 89*; APP transl inh: -10; MT stabilizer: 5

What do the screens show for `Cn1c(SCc2ccccc2F)nnc1-c1ccccn1`?
bCat nuc transl: 3; Ba/F3 V617F tox: -1; BaF3 tox: 13; L major viab: 0; APP transl inh: -35; MT stabilizer: 2

Results for Cc1ccccc1Cn1c(=N)n(CC(=O)c2ccco2)c2ccccc21 ?
bCat nuc transl: 0; Ba/F3 V617F tox: -3; BaF3 tox: 5; L major viab: 86*; APP transl inh: -12; MT stabilizer: 3

What do the screens show for `Cc1sc2ccccc2[n+]1CC(=O)O`?
bCat nuc transl: -1; Ba/F3 V617F tox: 4; BaF3 tox: -2

How did O=C(Oc1ccc(-n2cnnn2)cc1)c1ccco1 do in these assays?
bCat nuc transl: -1; Ba/F3 V617F tox: -1; BaF3 tox: 4; L major viab: -6; APP transl inh: -2; MT stabilizer: 3

How did CN1/C(=C/C=C(C#N)C#N)C(C)(C)c2ccccc21 do in these assays?
bCat nuc transl: -1; Ba/F3 V617F tox: -3; BaF3 tox: 0; L major viab: 0; APP transl inh: -6; MT stabilizer: 3

Results for CC1(C)CC(NCc2ccccc2)CCO1 (stereo not drawn) ?
bCat nuc transl: 0; Ba/F3 V617F tox: -4; BaF3 tox: 6; L major viab: -9; APP transl inh: -11; MT stabilizer: 2

Results for O=C1C(N2CCOCC2)=C(n2nnc3ccccc32)C(=O)c2ccccc21 ?
Ba/F3 V617F tox: 6; BaF3 tox: 2; L major viab: 100*; APP transl inh: 29; MT stabilizer: 70

How did CNC(=O)COc1ccc(S(=O)(=O)Nc2ccc(C)cc2)cc1 do in these assays?
bCat nuc transl: 0; Ba/F3 V617F tox: 0; BaF3 tox: -2

Results for O=C(CSc1nnc(-c2cccnc2)n1-c1ccc(SC(F)F)cc1)N1CCCc2ccccc21 ?
bCat nuc transl: 1; Ba/F3 V617F tox: 0; BaF3 tox: 7; L major viab: 88*; APP transl inh: -10; MT stabilizer: 1

Results for Cn1cc(CNCc2ccc(OC(F)(F)F)cc2)c(-c2ccc3c(c2)OCCO3)n1 ?
bCat nuc transl: 2; Ba/F3 V617F tox: 47*; BaF3 tox: 40*; L major viab: 27; APP transl inh: -10; MT stabilizer: 3
